pKi: −log10 of the molar value. The source made the active and inactive calls. The rule behind the calls is not given here.
Tests used:
[1] = Displacement of [3H]-ditolylguanidine from sigma 2 receptor PCP binding site in rat liver membrane; format: cell membranes
Method in brief: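 Non-specific binding with 10 µM unlabelled ditolylguanidine. Triplicates; IC50 from at least 6 concentrations by nonlinear regression; Ki mean ± SEM of three experiments.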

[2] = biological target: Sigma non-opioid intracellular receptor 1 (Cavia porcellus, UniProt Q60492); experiment: Displacement of [3H]-(+)-pentazocine from sigma 1 receptor PCP binding site in guinea pig brain by liquid scintillation counting
[3] = Displacement of [3H]-(+)-MK801 from NMDA receptor PCP binding site in pig cortex membrane after 90 mins by liquid scintillation counting; format: cell membranes, Sus scrofa
Method in brief: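 Pig brain cortex membranes (about 100 µg protein) incubated with 2 nM [3H]-(+)-MK-801 and at least 6 test concentrations in 5 mM Tris–acetate, 1 mM EDTA, pH 7.5, 90 min at 25 °C. Filtered on PEI-soaked GF/C filters. Non-specific binding with 10 µM (+)-MK-801. IC50 by nonlinear regression, triplicates; Ki mean ± SEM of three experiments.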

[4] = Displacement of [3H]-(+)-MK801 from NMDA receptor PCP binding site
Method in brief: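 Pig brain cortex membranes (about 100 µg protein) incubated with test compound (at least 6 concentrations), 2 nM [3H]-(+)-MK-801 in 5 mM Tris–acetate, 1 mM EDTA, pH 7.5, 90 min at 25 °C. Filtered through polyethylenimine-soaked GF/C filters, counted by scintillation. Nonspecific binding with 10 µM (+)-MK-801. IC50 from nonlinear regression, converted to Ki. Triplicates, three independent experiments.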

[5] = system: Mus musculus; experiment: Analgesic activity against capsaicin-induced nocifensive behavior in mouse assessed as paw withdrawal latency to von Frey filament-induced pain at 0.5 mg/kg administered 30 mins before and measured 15 mins after capsaicin challenge; format: functional
Method in brief: (§1)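 Capsaicin injected into mid-plantar surface of right hind paw of mice; test ligand given 30 min before capsaicin. Mechanical withdrawal latency to a 1 g von Frey filament read 15 min after capsaicin; effect expressed as % analgesia.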

[6] = system: Mus musculus; experiment: Analgesic activity against capsaicin-induced nocifensive behavior in mouse assessed as paw withdrawal latency to von Frey filament-induced pain at 1 mg/kg administered 30 mins before and measured 15 mins after capsaicin challenge; format: functional; method in brief: as §1
[7] = system: Mus musculus; experiment: Analgesic activity against capsaicin-induced nocifensive behavior in mouse assessed as paw withdrawal latency to von Frey filament-induced pain at 32 mg/kg administered 30 mins before and measured 15 mins after capsaicin challenge; format: functional, organism-based; parameters: dose 32 mg/kg; method in brief: as §1
[8] = system: Mus musculus; experiment: Analgesic activity against capsaicin-induced nocifensive behavior in mouse assessed as paw withdrawal latency to von Frey filament-induced pain at 0.25 mg/kg administered 30 mins before and measured 15 mins after capsaicin challenge; format: functional; method in brief: as §1
[9] = Selectivity ratio of Ki for rat sigma 2 receptor to Ki for guinea pig sigma 1 receptor
[10] = system: Mus musculus; experiment: Analgesic activity against capsaicin-induced nocifensive behavior in mouse assessed as paw withdrawal latency to von Frey filament-induced pain at 0.125 mg/kg administered 30 mins before and measured 15 mins after capsaicin challenge; format: functional; method in brief: as §1

Sigma non-opioid intracellular receptor 1, sequence (Q60492 whole entry): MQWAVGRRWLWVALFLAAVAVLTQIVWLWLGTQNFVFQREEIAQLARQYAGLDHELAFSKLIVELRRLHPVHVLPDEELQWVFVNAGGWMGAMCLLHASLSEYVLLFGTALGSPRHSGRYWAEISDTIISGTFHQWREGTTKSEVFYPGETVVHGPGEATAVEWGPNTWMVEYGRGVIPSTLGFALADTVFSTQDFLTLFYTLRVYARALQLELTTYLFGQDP

| Compound | pKi [1] | pKi [2] | pKi [3] | further results |
| --- | --- | --- | --- | --- |
| CN(C)CC[C@@H]1CCO[C@H](c2ccccc2)O1 (racemic) | 5.74 | 5.78 | < 5.00 |  |
| CC[C@@]1(c2ccccc2)OCC[C@@H](CCNC)O1 (relative stereo) | < 5.00 | 6.07 | 6.81 |  |
| CN(C)CCC[C@@H]1CCO[C@H](c2ccccc2)O1 (relative stereo) | < 5.00 | 5.91 | < 5.00 |  |
| CC[C@@]1(c2ccccc2)OCC[C@@H](CCN)O1 (relative stereo) | < 5.00 | 6.02 | 7.62 |  |
| NCC[C@@H]1CCOC(c2ccccc2)(c2ccccc2)O1 | < 5.00 | < 5.00 | 5.63 |  |
| CC[C@]1(c2ccccc2)OC[C@H](CCN)O1 |  |  | 7.16 |  |
| CC[C@@]1(c2ccccc2)OCC[C@@H](CCCN)O1 (relative stereo) | 6.27 | 5.19 | 5.12 |  |
| Cc1ccccc1NC(=N)Nc1ccccc1C [DITOLYLGUANIDINE] | 7.19 |  |  |  |
| NC[C@@H]1CCOC(c2ccccc2)(c2ccccc2)O1 |  |  | 6.14 |  |
| c1ccc(C2(N3CCCCC3)CCCCC2)cc1 [PHENCYCLIDINE] |  |  | 7.55 |  |
| c1ccc(C2(c3ccccc3)OC[C@H]([C@@H]3CCCCN3)O2)cc1 [DEXOXADROL] |  |  |  | pKi [4]: 7.64 |
| CC[C@]1(c2ccccc2)OC[C@H]([C@@H]2CCCCN2)O1 [ETOXADROL] |  |  | 7.66 | pKi [4]: 7.70 |
| CNCC[C@@H]1CCO[C@H](c2ccccc2)O1 (racemic) | < 5.00 | 6.35 | < 5.00 |  |
| CC[C@]1(c2ccccc2)OCC[C@@H](CN)O1 |  |  | 6.59 |  |
| NCC[C@H]1COC(c2ccccc2)(c2ccccc2)O1 |  |  | 5.49 |  |
| CNCCC[C@@H]1CCO[C@H](c2ccccc2)O1 (relative stereo) | 5.20 | 6.49 | < 5.00 |  |
| c1ccc(CNCC[C@@H]2CCOC(c3ccccc3)(c3ccccc3)O2)cc1 | 5.56 | 6.49 | < 5.00 |  |
| NCC[C@@H]1CCOC2(O1)C1CC3CC(C1)CC2C3 (some centres undefined) | < 5.00 | 5.90 | < 5.00 |  |
| NCC[C@@H]1CCO[C@H](c2ccccc2)O1 (racemic) | < 5.00 | 6.78 | < 5.00 |  |
| NCCC[C@@H]1CCO[C@H](c2ccccc2)O1 (relative stereo) | 6.24 | 6.78 | < 5.00 |  |
| c1ccc(CNCC[C@@H]2CCO[C@H](c3ccccc3)O2)cc1 (racemic) | 7.04 | 7.72 | < 5.00 | Activity [5]: 100%; Activity [6]: 100%; Activity [7]: Active; Activity [8]: 70%; Ratio Ki [9]: 5; Activity [10]: 10% |
| CN(C)CC[C@@H]1CCOC(c2ccccc2)(c2ccccc2)O1 | < 5.00 | 6.18 | < 5.00 |  |
| c1ccc(CNCCC[C@@H]2CCO[C@H](c3ccccc3)O2)cc1 (relative stereo) | 5.41 | 6.79 | < 5.00 |  |
| NCCC[C@@H]1CCOC(c2ccccc2)(c2ccccc2)O1 | < 5.00 | 6.76 | < 5.00 |  |
| CC[C@@]1(c2ccccc2)OCC[C@@H](CCNCc2ccccc2)O1 (relative stereo) | 6.04 | 7.57 | < 5.00 | Activity [7]: inactive; Ratio Ki [9]: 33 |
| CNCC[C@@H]1CCOC(c2ccccc2)(c2ccccc2)O1 | < 5.00 | < 5.00 | 5.16 |  |
| CC[C@@]1(c2ccccc2)OCC[C@@H](CCN(C)C)O1 (relative stereo) | < 5.00 | 6.29 | 6.15 |  |

Source: ChEMBL document CHEMBL1781950, “Synthesis of 4-(aminoalkyl) substituted 1,3-dioxanes as potent NMDA and σ receptor antagonists” (Eur J Med Chem, 2011)
